Experimental data collected from several papers.
Each line is one published result; the experiments were not run side by side.
Effect on: cell growth or viability

CCC[C@H]1NC(=O)[C@H](Cc2cc(Cl)ccc2-c2cnn(C)c2)N(C)C(=O)[C@H](CC(C)C)NC(=O)[C@@H](N(C)C(=O)[C@H](CCCCN2CCOCC2)NC(=O)[C@@H](c2cccnc2)C2CCCCC2)CCCCNC1=O
GI50 (NCI-H446; MTT; 5 days): 4200 nM

C=CC(=O)c1cccnc1Nc1cc(C(F)(F)F)ccc1OCc1ccccc1
GI50 (HCT-15; SRB; 48 h): 19500 nM

COc1cc2c3c(n(CCCNC(C)C)c(=O)c2cc1OC)-c1nc2c(cc1C3=O)OCO2
IC50 (K562; MTS; 72 h): 182 nM

C=CC[C@@H]1/C=C(\C)C[C@H](C)C[C@H](OC)[C@H]2O[C@@](O)(C(=O)C(=O)N3CCCC[C@H]3C(=O)O[C@H](/C(C)=C/[C@@H]3CC[C@@H](O)[C@H](OC)C3)[C@H](C)[C@@H](O)CC1=O)[C@H](C)C[C@@H]2OC
GI50 (K562; MTT; 72 h): > 1000 nM

C=CC(=O)NC1CCN(c2ncc3ncnc(Nc4ccc(Oc5ccc6c(c5)ncn6C)c(C)c4)c3n2)CC1
EC50 (COR-L88): 313 nM

CC(C)C[C@@H]1NC(=O)[C@@H](N(C)C(=O)[C@H](CC2CCC2)NC(=O)[C@@H]2C[C@@H](F)CN2C(=O)C2(C(F)(F)F)CC(F)(F)C2)CCCCNC(=O)C2(CC2)NC(=O)[C@H](Cc2cc(Cl)ccc2Cl)N(C)C1=O
GI50 (NCI-H446; MTT; 5 days): 65 nM

CN(C)C(=O)c1cncc(-c2cnc3[nH]cc(-c4ccccc4C#N)c3c2)c1
GI50 (K562; MTT; 72 h): 591 nM

O=C(NO)c1ccc(CNc2nc3cccc(-c4ccc5c(c4)OCO5)n3n2)cc1
GI50 (HOP-92; SRB): 700 nM

CCN(c1cc(-c2ccc(CN3CCOCC3)cc2)cc(C(=O)NCc2c(C)cc(C)[nH]c2=O)c1C)C1CCOCC1
GI50 (HT-1376; ATP luminescence; 18 days): 385 nM

C=C(F)C(=O)N1CCN(c2nc(OC[C@@H]3CCCN3C)nc3c2CCN(c2cccc4cccc(Cl)c24)C3)C[C@@H]1CC#N
IC50 (NCI-H1373; ATP luminescence; 3D culture): 5.15 nM

COc1cc2c3c(n(CCCNCCO)c(=O)c2cc1OC)-c1nc2c(cc1C3=O)OCO2
IC50 (K562; MTS; 72 h): 196 nM

CN(C)C(=O)c1cncc(-c2cnc3[nH]cc(-c4ccccc4C(F)(F)F)c3c2)c1
GI50 (K562; MTT; 72 h): 453 nM

COc1cc2c3c(n(CCCN4CCOCC4)c(=O)c2cc1OC)-c1nc2c(cc1C3=O)OCO2
IC50 (K562; MTS; 72 h): 1010 nM

C=CC(=O)c1cccnc1Nc1cccc(C(F)(F)F)c1
GI50 (HCT-15; SRB; 48 h): 15400 nM

C=CS(=O)(=O)Nc1ccc(OC)c(-c2c[nH]c3ncc(-c4cncc(C(=O)N(C)C)c4)cc23)c1
GI50 (K562; MTT; 72 h): > 1000 nM

O=C(C=Cc1ccccc1)Nc1cc(-c2ccnc(N3CCC(O)CC3)c2)ccn1
IC50 (MCF-10A; MTT; 72 h): 3330 nM
